The text below walks through data of ChEMBL document CHEMBL1157206 (Bioorg Med Chem, 2008).

The test system of test [1] is L929. Nature of the test: Effect on oxidative stress in mouse L929 cells assessed as glutathione depletion at 50 uM after 4 hrs. Format: functional. An outline of the steps:
(§1)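 L929 cells seeded at 5 × 10³ per well and grown 48 h to about 90% confluence. Treatment runs in HBSS/15 mM Hepes pH 7.4 for 4 h at 37 °C. Cells are then washed and incubated 15 min with 7.5 µM monochlorobimane before the fluorescence read. Depletion counts as significant below 80% of control. Positive control is 100 µM diethylmaleate.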

In test [2] the test system is L929. Nature of the test: Growth inhibition in mouse L929 cells after 48 hrs. The class given is functional. Also on record: concentration or dose not given beside the values.
A further test has as its system MCF7. Nature of the test: Cytotoxicity against human MCF7 cells by resazurin reduction test. The class given is functional, cell-based. In outline:
(§2)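 Cells seeded at 5 × 10³ per well and allowed to adhere 16 h. Compounds are made up from DMSO stocks, with DMSO held at 0.5% (v/v) at every concentration, and added as a 4× solution in MEM. Continuous exposure lasts 48 h. Resazurin at 25 µg/mL in MEM without serum or phenol red is then given for 1 h at 37 °C, 5% CO₂. Fluorescence is read at ex 530/em 590 nm. IC50 comes from the blank-subtracted concentration–response curve, expressed as percent of control wells.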
In general terms: Alamar Blue is a resazurin reagent that responds to reducing activity.

The nature of test [3]: Cytotoxicity against human primary fibroblasts by resazurin reduction test. The class given is cell-based. To be noted: Fibroblast. An outline of the steps: as §2
For a further test, the system named is A549. Briefly: Cytotoxicity against human A549 cells by resazurin reduction test. The class given is functional, cell-based. An outline of the steps:
as §2

The subject of a further test is DLD-1. Nature of the test: Cytotoxicity against human DLD1 cells by resazurin reduction test. The class given is functional, cell-based. In outline:
as §2

A further test has as its system PC-3. Briefly: Cytotoxicity against human PC3 cells by resazurin reduction test. Format: functional, cell-based. In outline: as §2
The test system of the next test is PA-1. Briefly: Cytotoxicity against human PA1 cells by resazurin reduction test. Format: functional, cell-based. An outline of the steps:
as §2

Test [4] is described as follows: Cytotoxicity against human M4Beu cells by resazurin reduction test. Format: functional, cell-based. In outline: as §2
Test [5] relates to L929. Nature of the test: Effect on oxidative stress in mouse L929 cells assessed as ROS production at 6.25 uM after 4 hrs by 2',7'-dichlorofluorescein-diacetate assay. The class given is functional. An outline of the steps:
(§3)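 L929 cells seeded at 5 × 10³ per well and grown 48 h to about 90% confluence. Cells are loaded with 20 µM DCFH-DA in HBSS/15 mM Hepes pH 7.4 for 1 h at 37 °C, washed, then treated in the same buffer at 37 °C. Fluorescence is read after 4 h at 485/530 nm and expressed as percent of control. Above 150% counts as significant; 100 µM tert-butyl hydroperoxide serves as positive control.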

Test [6] concerns L929. Nature of the test: Effect on oxidative stress in mouse L929 cells assessed as ROS production at 12.5 uM after 4 hrs by 2',7'-dichlorofluorescein-diacetate assay. Format: functional. In outline:
as §3

The test system of test [7] is L929. Nature of the test: Effect on oxidative stress in mouse L929 cells assessed as cytolysis at 50 uM after 4 hrs by calcein-AM assay. Format: functional. An outline of the steps: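 L929 cells seeded at 5 × 10³ per well and grown 48 h to about 90% confluence. Cells are washed with HBSS/Hepes, then exposed 4 h at 37 °C in complete medium with 0.5% DMSO vehicle, in triplicate. Tween 80 is the lysis control. Detached cells are checked by microscopy, then 4 µM calcein-AM is added for 1 h and read at ex 485/em 530 nm. Percent intact cells = (sample − 100%-lysis background)/(vehicle − background) × 100.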

For test [8], the system named is L929. Nature of the test: Effect on oxidative stress in mouse L929 cells assessed as glutathione depletion at 6.25 uM after 4 hrs. Format: functional. An outline of the steps: as §1
In test [9] the test system is L929. Nature of the test: Effect on oxidative stress in mouse L929 cells assessed as ROS production at 25 uM after 4 hrs by 2',7'-dichlorofluorescein-diacetate assay. The class given is functional. In outline: as §3

Some results are limits rather than exact numbers.

As to `CC(=O)OC[C@H]1O[C@@H](NC(=O)CCNC(=O)CCCc2ccc(N(CCCl)CCCl)cc2)[C@H](F)[C@@H](OC(C)=O)[C@@H]1OC(C)=O`, the Activity entry with L929 [1] is recorded as “<=80%”. Also, in the test on L929 [2], the “inhibition (INH)” value was 50%. Also, the IC50 in the test with MCF7 was 13 µM; in test [3], 7 µM; in the test on A549, 9.2 µM; in the test on DLD-1, 11 µM; in the test on PC-3, 3.7 µM; in the test on PA-1, 0.24 µM. Further, in [4], 15 µM corresponded to half-maximal inhibition (IC50).

In the case of `CC(=O)OC[C@H]1O[C@@H](Oc2ccc(NC(=O)CNC(=O)CCCc3ccc(N(CCCl)CCCl)cc3)cc2)[C@H](F)[C@@H](OC(C)=O)[C@@H]1OC(C)=O`, the “inhibition (INH)” value in the test on L929 [2] stood at 40%. The concentration for half-maximal inhibition (IC50) in the test on MCF7 came out at 14 µM; in test [3], 16 µM; in the test on A549, 10 µM; with DLD-1 it was 6 µM; in the test on PC-3, 8 µM; in the test on PA-1, 1.6 µM. Also, the midpoint of inhibition in [4], the IC50, lay at 14 µM.

In the case of `CC(=O)OC[C@H]1O[C@@H](NC(=O)CCCNC(=O)CCCc2ccc(N(CCCl)CCCl)cc2)[C@H](F)[C@@H](OC(C)=O)[C@@H]1OC(C)=O`, the “inhibition (INH)” value in the test with L929 [2] is reported as 50%. The IC50 in the test on MCF7 turned out to be 12 µM; in test [3], 4.1 µM; in the test with A549 it was 13 µM; in the test with DLD-1 it was 9 µM; with PC-3, 3 µM; with PA-1, 0.27 µM. Further, the IC50 in [4] worked out at 9 µM. Moreover, in the test on L929 [5], the Activity entry is on record as “>=150%”.

Turning to `CC(=O)OC[C@H]1O[C@@H](NC(=O)NCCCc2ccc(N(CCCl)CCCl)cc2)[C@H](F)[C@@H](OC(C)=O)[C@@H]1OC(C)=O`, the “inhibition (INH)” value in the test with L929 [2] was determined as 40%. Besides, the 50% inhibitory concentration (IC50) in the test with MCF7 was found to be 26.4 µM; in test [3] it was 13 µM; in the test on A549, 8 µM; in the test on DLD-1, 7 µM; in the test with PC-3, 4 µM; in the test on PA-1, 0.6 µM. This molecule also came in with an IC50 in test [4] of 27 µM. Also, in the test with L929 [6], the Activity entry was “>=150%”.

`CC(=O)OC[C@H]1O[C@@H](NC(=O)c2ccc(NC(=O)CCCc3ccc(N(CCCl)CCCl)cc3)cc2)[C@H](F)[C@@H](OC(C)=O)[C@@H]1OC(C)=O`: the Activity result in the test with L929 [1] and in the test with L929 [7] was “<=80%” each time. In addition, the “inhibition (INH)” value in the test on L929 [2] was 50%. Moreover, the IC50 with MCF7 was determined as 5 µM; in test [3], 4 µM; in the test with A549, 2.7 µM; in the test on DLD-1 it was 3 µM; in the test with PC-3 it was 1.4 µM; in the test with PA-1 it was 0.3 µM. The molecule also yielded an IC50 in test [4] of 7 µM.

Regarding `CC(=O)OC[C@H]1O[C@@H](Oc2ccc(NC(=O)CCCc3ccc(N(CCCl)CCCl)cc3)cc2)[C@H](F)[C@@H](OC(C)=O)[C@@H]1OC(C)=O`, the IC50 in the test with MCF7 was 26 µM; in test [3] it was above 50 µM; in the test with A549, 1.9 µM; in the test with DLD-1 it was 10 µM; in the test with PC-3 it was 11 µM; in the test with PA-1, 0.76 µM. This molecule displayed an IC50 in [4] above 50 µM. The Activity entry with L929 [8] was “<=80%”.

As to `CC(=O)OC[C@H]1O[C@@H](NC(=O)CNC(=O)CCCc2ccc(N(CCCl)CCCl)cc2)[C@H](F)[C@@H](OC(C)=O)[C@@H]1OC(C)=O`, the “inhibition (INH)” value in the test on L929 [2] is reported as 70%. The IC50 with MCF7 came out at 8 µM; in test [3], 4.1 µM; with A549, 5 µM; in the test with DLD-1, 4 µM; in the test with PC-3, 10 µM; with PA-1 it was 1 µM. The half-maximal inhibitory concentration (IC50) in test [4] stood at 6.8 µM. Further, in the test on L929 [9], the Activity entry is recorded as “>=150%”.

In the case of `CC(=O)OC[C@H]1O[C@@H](NC(=O)CCCc2ccc(N(CCCl)CCCl)cc2)[C@H](F)[C@@H](OC(C)=O)[C@@H]1OC(C)=O`, the 50% inhibitory concentration (IC50) with MCF7 came to 27 µM; in [3], 11 µM; in the test with A549 it was 5.4 µM; in the test on DLD-1 it was 7.1 µM; with PC-3, 4.4 µM; in the test with PA-1 it was 1.3 µM. Besides, half-maximal inhibition in test [4] (IC50) was put at 27 µM.

Consider `O=C(O)CCCc1ccc(N(CCCl)CCCl)cc1` [CHLORAMBUCIL], for which, in the test with L929 [2], the “inhibition (INH)” value was 30%. Also, the IC50 in the test with MCF7 is above 100 µM; in [3], 99 µM; with A549 it was 43 µM; with DLD-1 it was 47 µM; in the test with PA-1, 2.8 µM; in test [4], above 100 µM. The Activity result in the test on L929 [8] is listed as “<=80%”; in the test with L929 [5], “>=150%”.

The term IC50 denotes the concentration at which inhibition is half-maximal.
